Experimental data as given in ChEMBL document CHEMBL1144930, “A short synthesis and biological evaluation of potent and nontoxic antimalarial bridged bicyclic beta-sulfonyl-endoperoxides” (J Med Chem, 2003).
Where “and” joins values, the source holds several entries; their conditions need not be identical. Equal values may be shown once. Calls of active or inactive are those of the source. The calls are words filed in the database; no cut-off is given here.

How the values were obtained:
[1] = In vitro antimalarial activity against chloroquine-sensitive NF54 strain of Plasmodium falciparum; type: functional
Procedure, shortened: (§1)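 Run in quadruplicate with fitted concentration-response curves (R2 ≥0.985). Artemisinin was run as a concurrent control.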

[2] = system: Mus musculus; test: In vivo antimalarial activity in mice (Mus musculus) against chloroquine-sensitive Plasmodium berghei N after subcutaneous administration; type: functional
[3] = system: Mus musculus; test: Number of mice survived in a group of 18 mice after injecting single intraperitoneal dose of 1000 mg/kg (single dose of 250 mg/kg did not cause mice mortality); type: functional
Procedure, shortened: (§2)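 Male CD-1 mice in groups of 18 received a single intraperitoneal dose (250, 500 or 1000 mg/kg) of the reference. Survival was scored. Clinical signs such as ruffled fur, hypoactivity and hunched posture were also recorded.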

[4] = system: Mus musculus; test: In vivo antimalarial activity in mice (Mus musculus) against chloroquine-sensitive Plasmodium berghei N after oral administration; type: functional
[5] = system: Mus musculus; test: Number of mice survived in a group of 18 mice after injecting single intraperitoneal dose of 500 mg/kg (single dose of 250 mg/kg did not cause mice mortality); type: functional; procedure, shortened: as §2
[6] = system: Mus musculus; test: In vivo antimalarial activity in mice (Mus musculus) against chloroquine-resistant Plasmodium yoelii species. NS after subcutaneous administration; type: functional
[7] = In vitro antimalarial activity against chloroquine-sensitive NF54 strain of Plasmodium falciparum (Experiment 1); type: functional; procedure, shortened: as §1
[8] = In vitro antimalarial activity against chloroquine-sensitive NF54 strain of Plasmodium falciparum (Experiment 2); type: functional; procedure, shortened: as §1
[9] = species: Mus musculus; test: Dose at which all the mice (from 4 groups) demonstarted 100% survival and normal expected body weight gain after injecting with compound for 14 days; type: functional
Procedure, shortened: (§3)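 Male CD-1/ICR mice in groups of at least 4, given a single intramuscular injection into rear-limb muscle (at most 0.05 mL per site). Test articles were dissolved or suspended at 5% in sesame oil; a vehicle group was included. Doses ranged from 85 to about 400 mg/kg. Survival and body weight gain were followed for 14 days.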

[10] = species: Mus musculus; test: Dose at which two mice demonstarted 100% survival and normal expected body weight gain after injecting with compound for 14 days; type: functional; procedure, shortened: as §3
[11] = system: Mus musculus; test: In vivo antimalarial activity in mice (Mus musculus) against chloroquine-resistant Plasmodium yoelii species. NS after subcutaneous administration; NA means Inactive at 30 mg/kg/day; type: functional, organism-based

CC1(O)C2CC(C[C@H]1OC(=O)c1ccccc1)[C@](C)(CS(=O)(=O)c1ccccc1)OO2 (stereo not given in full)
IC50 [1]: 2500 nM

C[C@@H]1[C@H](OCc2ccc(C(=O)O)cc2)O[C@@H]2O[C@@]3(C)CC[C@@H]4[C@@H](C)CC[C@@H]1[C@]24OO3 [ARTELINIC ACID]
ED50 [2]: 6.6 mg kg-1 5day-1
ED90 [2]: 14 mg kg-1 5day-1

CC1(O)CCC2CC1OO[C@]2(C)C[S+]([O-])c1ccccc1 (stereo not given in full)
IC50 [1]: 820 nM

CC(=O)OC1(C)CCC2CC1OO[C@]2(C)CS(=O)(=O)c1ccccc1 (stereo in doubt; 45c)
IC50 [1]: 270 nM

CO[C@H]1O[C@@H]2O[C@@]3(C)CC[C@H]4[C@H](C)CC[C@@H]([C@H]1C)[C@@]24OO3 [ARTEMETHER]
No. of mice survived [3]: 4
ED50 [4]: 3.1 mg kg-1 5day-1
ED90 [4]: 5 mg kg-1 5day-1
No. of mice survived [5]: 10
ED50 [2]: 0.5 mg kg-1 5day-1
ED90 [2]: 1.1 mg kg-1 5day-1

COC(=O)CS(=O)(=O)C[C@@]1(C)OOC2CC1CCC2(C)O (stereo not given in full)
IC50 [1]: > 2500 nM

CC1(O)C2CC(CC1OC(=O)c1ccccc1)[C@](C)(CS(=O)(=O)c1ccccc1)OO2 (stereo not given in full)
IC50 [1]: > 2500 nM

CC1=CCC2CC1OO[C@@]2(C)CSc1ccccc1 (stereo not given in full)
IC50 [1]: 940 nM

COc1ccc(COC2(C)CCC3CC2OO[C@@]3(C)CS(=O)(=O)c2ccccc2)cc1 (stereo not given in full)
ED50 [6]: 4.8 mg kg-1 5day-1
ED90 [6]: 8.3 mg kg-1 5day-1
IC50 [1]: 14 nM
ED50 [2]: 1.3 mg kg-1 5day-1
ED90 [2]: 2.3 mg kg-1 5day-1

CC(=O)OC1(C)CCC2CC1OO[C@@]2(C)C[S+]([O-])c1ccccc1 (stereo not given in full)
IC50 [1]: 62 nM and 54 nM

CC(=O)OC1(C)CCC2CC1OO[C@@]2(C)CS(=O)(=O)c1ccccc1 (stereo in doubt; 45d)
IC50 [1]: 220 nM

CCCCS(=O)(=O)C[C@@]1(C)OOC2CC1CC(OC(=O)c1ccccc1)C2(C)O (stereo not given in full)
IC50 [1]: 500 nM

C[C@@H]1CC[C@H]2[C@@H](C)C(=O)O[C@@H]3O[C@@]4(C)CC[C@@H]1[C@]32OO4 [ARTEMISININ]
IC50 [7]: 8.7 nM
ED50 [4]: 5 mg kg-1 5day-1
ED90 [4]: 14 mg kg-1 5day-1
ED50 [6]: 5.8 mg kg-1 5day-1
ED90 [6]: 10 mg kg-1 5day-1
ED50 [2]: 0.95 mg kg-1 5day-1
ED90 [2]: 2.5 mg kg-1 5day-1
IC50 [8]: 8.9 nM

C[C@@H]1C(=O)C[C@H]2C[C@@H]1OO[C@@]2(C)/C=C\c1ccc(C(F)(F)F)cc1C(F)(F)F [ARTEFLENE]
ED50 [4]: 10.4 mg kg-1 5day-1
ED90 [4]: 18 mg kg-1 5day-1
IC50 [1]: 71 nM
ED50 [2]: 2.7 mg kg-1 5day-1
ED90 [2]: 3.9 mg kg-1 5day-1

CC1(O)C2CC(CC1OC(=O)c1ccccc1)[C@@](C)(CS(=O)(=O)c1ccccc1)OO2 (stereo not given in full)
IC50 [1]: 170 nM

C[C@@]12OC1CC1CC2OO[C@@]1(C)CS(=O)(=O)c1ccccc1 (stereo not given in full)
IC50 [1]: 92 nM

CC(=O)OC1(C)CCC2CC1OO[C@]2(C)CS(=O)(=O)c1ccccc1 (stereo in doubt; 45a)
IC50 [1]: 20 nM

CC1=CCC2CC1OO[C@@]2(C)CS(=O)(=O)c1ccccc1 (stereo not given in full)
IC50 [1]: 360 nM

CC1CCC2CC1OO[C@@]2(C)CS(=O)(=O)c1ccccc1 (stereo not given in full)
IC50 [1]: 17 nM

CC1(O)CCC2CC1OO[C@@]2(C)CSC(c1ccccc1)(c1ccccc1)c1ccccc1 (stereo not given in full)
IC50 [1]: 150 nM

CCCCS(=O)(=O)C[C@]1(C)OOC2CC1CC(OC(=O)c1ccccc1)C2(C)O (stereo not given in full)
IC50 [1]: 2500 nM

CCOC(=O)C(=O)OC1(C)CCC2CC1OO[C@@]2(C)CS(=O)(=O)c1ccccc1 (stereo not given in full)
IC50 [1]: 170 nM

CC1CCC2CC1OO[C@]2(C)CS(=O)(=O)c1ccccc1 (stereo not given in full)
IC50 [1]: 24 nM

CC1(O)CCC2CC1OO[C@]2(C)CS(=O)(=O)c1ccccc1 (stereo in doubt; 26a)
IC50 [1]: 120 nM

CC(C)=CCOC1(C)CCC2CC1OO[C@@]2(C)CS(=O)(=O)c1ccccc1 (stereo not given in full)
IC50 [1]: 35 nM

CC1(O)CCC2CC1OO[C@@]2(C)CS(=O)(=O)c1ccccc1 (stereo in doubt; 26b)
IC50 [1]: 95 nM

CC1(OCc2ccccc2)CCC2CC1OO[C@@]2(C)CS(=O)(=O)c1ccccc1 (stereo not given in full)
ED50 [4]: 10.5 mg kg-1 5day-1
ED90 [4]: 115 mg kg-1 5day-1
ED50 [6]: 1.3 mg kg-1 5day-1
ED90 [6]: 3.8 mg kg-1 5day-1
Dose [9]: 380 mg/kg
IC50 [1]: 6.5 nM
ED50 [2]: 0.8 mg kg-1 5day-1
ED90 [2]: 1.7 mg kg-1 5day-1

CC(=O)OC1(C)CCC2CC1OO[C@]2(C)CS(=O)(=O)c1ccccc1 (stereo in doubt; 39b)
IC50 [1]: 17 nM

CCOC(=O)C(=O)OC1(C)CCC2CC1OO[C@]2(C)CS(=O)(=O)c1ccccc1 (stereo not given in full)
IC50 [1]: 140 nM

CC1(OC(=O)C(=O)N(Cc2ccccc2)Cc2ccccc2)CCC2CC1OO[C@]2(C)CS(=O)(=O)c1ccccc1 (stereo not given in full)
IC50 [1]: 81 nM

CC1(O)C2CC(C[C@H]1O)[C@@](C)(CS(=O)(=O)c1ccccc1)OO2 (stereo not given in full)
IC50 [1]: > 2500 nM

CCO[C@H]1O[C@@H]2O[C@@]3(C)CC[C@H]4[C@H](C)CC[C@@H]([C@H]1C)[C@@]24OO3 [ARTEMOTIL]
Dose [10]: 360 mg/kg
ED50 [2]: 0.9 mg kg-1 5day-1
ED90 [2]: 1.4 mg kg-1 5day-1

CC1(O)CCC2CC1OO[C@@]2(C)CS(=O)(=O)c1ccc(F)cc1 (stereo not given in full)
IC50 [1]: 49 nM

CC1(OC(=O)C(=O)N(Cc2ccccc2)Cc2ccccc2)CCC2CC1OO[C@@]2(C)CS(=O)(=O)c1ccccc1 (stereo not given in full)
IC50 [1]: 21 nM

CC1(O)CCC2CC1OO[C@@]2(C)CS(=O)(=O)c1ccccc1 (stereo in doubt; 23a) [listing 1 of 2 here]
IC50 [1]: 55 nM
ED50 [2]: >30 mg kg-1 5day-1
ED90 [2]: >30 mg kg-1 5day-1

CC(=O)OC1(C)CCC2CC1OO[C@@]2(C)CS(=O)(=O)c1ccccc1 (stereo in doubt; 39a)
ED50 [6]: 12.5 mg kg-1 5day-1
ED90 [6]: 28 mg kg-1 5day-1
IC50 [1]: 17 nM
ED50 [2]: 3.7 mg kg-1 5day-1
ED90 [2]: 7.3 mg kg-1 5day-1

CC1(O)CCC2CC1OO[C@]2(C)CS(=O)(=O)c1ccccc1 (stereo in doubt; 23b)
IC50 [1]: 89 nM

CC1(O)CCC2CC1OO[C@@]2(C)CS(=O)(=O)c1ccccc1 (stereo in doubt; 23a) [listing 2 of 2 here]
NA [11]: Inactive at 30 mg/kg/day

CC(=O)CC(=O)OC1(C)CCC2CC1OO[C@@]2(C)CS(=O)(=O)c1ccccc1 (stereo not given in full)
IC50 [1]: 46 nM

CCN(CC)CCCC(C)Nc1ccnc2cc(Cl)ccc12 (stereo not given) [CHLOROQUINE]
ED50 [4]: 1.9 mg kg-1 5day-1
ED90 [4]: 2.3 mg kg-1 5day-1
ED50 [6]: 2.4 mg kg-1 5day-1
ED90 [6]: 56 mg kg-1 5day-1
ED50 [2]: 1 mg kg-1 5day-1
ED90 [2]: 1.2 mg kg-1 5day-1

CC(=O)CC(=O)OC1(C)CCC2CC1OO[C@]2(C)CS(=O)(=O)c1ccccc1 (stereo not given in full)
IC50 [1]: 73 nM

COC(=O)CS(=O)(=O)C[C@]1(C)OOC2CC1CCC2(C)O (stereo not given in full)
IC50 [1]: > 2500 nM

CC(=O)OC1(C)CCC2CC1OO[C@]2(C)C[S+]([O-])c1ccccc1 (stereo not given in full)
IC50 [1]: 40 nM and 14 nM

C=C1CCC2CC1OO[C@@]2(C)CS(=O)(=O)c1ccccc1 (stereo not given in full)
IC50 [1]: < 3220 nM

CC1(OCc2ccccc2)CCC2CC1OO[C@]2(C)CS(=O)(=O)c1ccccc1 (stereo not given in full)
ED50 [4]: 4.2 mg kg-1 5day-1
ED90 [4]: 23.5 mg kg-1 5day-1
ED50 [6]: 1 mg kg-1 5day-1
ED90 [6]: 3.1 mg kg-1 5day-1
Dose [9]: 380 mg/kg
IC50 [1]: 9.4 nM
ED50 [2]: 0.43 mg kg-1 5day-1
ED90 [2]: 1.3 mg kg-1 5day-1

CC1(OC(=O)COc2ccccc2)CCC2CC1OO[C@@]2(C)CS(=O)(=O)c1ccccc1 (stereo not given in full)
IC50 [1]: 37 nM

CC(=O)OC1(C)CCC2CC1OO[C@@]2(C)CS(=O)(=O)c1ccccc1 (stereo in doubt; 45b)
IC50 [1]: 18 nM

CC1(O)CCC2CC1OO[C@]2(C)CS(=O)(=O)c1ccc(F)cc1 (stereo not given in full)
IC50 [1]: 52 nM

CC1(OC/C=C/c2ccccc2)CCC2CC1OO[C@@]2(C)CS(=O)(=O)c1ccccc1 (stereo not given in full)
IC50 [1]: 32 nM

CC1(O)CCC2CC1OO[C@]2(C)CSC(c1ccccc1)(c1ccccc1)c1ccccc1 (stereo not given in full)
IC50 [1]: 72 nM

CC1(O)CCC2CC1OO[C@@]2(C)C[S+]([O-])c1ccccc1 (stereo not given in full)
IC50 [1]: 150 nM

CC1(O)C2CC(C[C@H]1OC(=O)c1ccccc1)[C@@](C)(CS(=O)(=O)c1ccccc1)OO2 (stereo not given in full)
IC50 [1]: 815 nM
